Data taken from ChEMBL document CHEMBL1649231, “In vitro activities of panduratin A against clinical Staphylococcus strains” (2009).
Values after ≈ are worked out from the molar mass of the structure shown.

Assays:
Assay type in all cases: functional
[1] = tested on: Staphylococcus haemolyticus; assay: Antimicrobial activity against methicillin-resistant coagulase-negative Staphylococcus haemolyticus after 24 hrs by broth microdilution method
Summary of the method: (§1)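 Clinical isolates came from blood, body fluids, genital secretions, pus or sputum, identified conventionally or by Vitek. MICs were run by CLSI M7-A6 broth microdilution in Mueller-Hinton broth with 5 × 10^5 CFU/ml inoculum. Agents were twofold serially diluted, starting from 10% DMSO. Drug-free and uninoculated controls were included. Plates were incubated aerobically at 37°C for 24 h; MIC is the lowest concentration giving no visible growth.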

Mammaliicoccus sciuri [2] = assay: Antimicrobial activity against methicillin-susceptible coagulase-negative Staphylococcus sciuri after 24 hrs by broth microdilution method; summary of the method: as §1
Staphylococcus simulans [3] = assay: Antimicrobial activity against methicillin-susceptible coagulase-negative Staphylococcus simulans after 24 hrs by broth microdilution method; summary of the method: as §1
Streptococcus mutans [4] = assay: Bactericidal activity against Streptococcus mutans
Mammaliicoccus sciuri [5] = assay: Antimicrobial activity against methicillin-resistant coagulase-negative Staphylococcus sciuri after 24 hrs by broth microdilution method; summary of the method: as §1
[6] = tested on: Staphylococcus haemolyticus; assay: Antimicrobial activity against methicillin-susceptible coagulase-negative Staphylococcus haemolyticus after 24 hrs by broth microdilution method; summary of the method: as §1
Staphylococcus aureus [7] = assay: Antimicrobial activity against methicillin-resistant Staphylococcus aureus after 24 hrs by broth microdilution method; summary of the method: as §1
Streptococcus mutans [8] = assay: Antimicrobial activity against Streptococcus mutans
Staphylococcus hominis [9] = assay: Bactericidal activity against methicillin-susceptible coagulase-negative Staphylococcus hominis after 24 hrs by plate counting method
Summary of the method: (§2)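 Clinical staphylococcal isolates from patient body fluids, blood, genital secretions, pus or sputum; species by conventional methods or Vitek. Twofold dilutions in Mueller-Hinton broth, inoculum 5 × 10^5 CFU/ml, 37°C aerobic 24 h (CLSI M7-A6 microdilution). About 100 μl from each well without visible growth spread on MHA; 37°C 24 h. MBC = lowest concentration giving no growth on agar.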

[10] = tested on: Staphylococcus epidermidis; assay: Bactericidal activity against methicillin-resistant coagulase-negative Staphylococcus epidermidis after 24 hrs by plate counting method
Staphylococcus hominis [11] = assay: Bactericidal activity against methicillin-resistant coagulase-negative Staphylococcus hominis after 24 hrs by plate counting method
Mammaliicoccus sciuri [12] = assay: Bactericidal activity against methicillin-susceptible coagulase-negative Staphylococcus sciuri after 24 hrs by plate counting method; summary of the method: as §2
[13] = tested on: Staphylococcus epidermidis; assay: Antimicrobial activity against methicillin-susceptible coagulase-negative Staphylococcus epidermidis after 24 hrs by broth microdilution method; summary of the method: as §1
[14] = tested on: Staphylococcus epidermidis; assay: Antimicrobial activity against methicillin-resistant coagulase-negative Staphylococcus epidermidis after 24 hrs by broth microdilution method; summary of the method: as §1
Staphylococcus aureus [15] = assay: Bactericidal activity against methicillin-resistant Staphylococcus aureus after 24 hrs by plate counting method; conditions: Staphylococcus aureus, 24 h
Porphyromonas gingivalis [16] = assay: Antimicrobial activity against Porphyromonas gingivalis
Porphyromonas gingivalis [17] = assay: Bactericidal activity against Porphyromonas gingivalis
Hoylesella loescheii [18] = assay: Antimicrobial activity against Prevotella loescheii
Hoylesella loescheii [19] = assay: Bactericidal activity against Prevotella loescheii
Staphylococcus aureus [20] = assay: Antimicrobial activity against methicillin-susceptible Staphylococcus aureus after 24 hrs by broth microdilution method; summary of the method: as §1
Staphylococcus hominis [21] = assay: Antimicrobial activity against methicillin-susceptible coagulase-negative Staphylococcus hominis after 24 hrs by broth microdilution method; summary of the method: as §1
Staphylococcus aureus [22] = assay: Bactericidal activity against methicillin-susceptible Staphylococcus aureus after 24 hrs by plate counting method; summary of the method: as §2
Cutibacterium acnes [23] = assay: Antimicrobial activity against Propionibacterium acnes
Cutibacterium acnes [24] = assay: Bactericidal activity against Propionibacterium acnes
[25] = tested on: Staphylococcus haemolyticus; assay: Bactericidal activity against methicillin-susceptible coagulase-negative Staphylococcus haemolyticus after 24 hrs by plate counting method; summary of the method: as §2
Staphylococcus simulans [26] = assay: Bactericidal activity against methicillin-susceptible coagulase-negative Staphylococcus simulans after 24 hrs by plate counting method; summary of the method: as §2
Staphylococcus simulans [27] = assay: Antimicrobial activity against methicillin-resistant coagulase-negative Staphylococcus simulans after 24 hrs by broth microdilution method; summary of the method: as §1
Prevotella intermedia [28] = assay: Antimicrobial activity against Prevotella intermedia
[29] = tested on: Staphylococcus haemolyticus; assay: Bactericidal activity against methicillin-resistant coagulase-negative Staphylococcus haemolyticus after 24 hrs by plate counting method
Staphylococcus simulans [30] = assay: Bactericidal activity against methicillin-resistant coagulase-negative Staphylococcus simulans after 24 hrs by plate counting method; summary of the method: as §2
Mammaliicoccus sciuri [31] = assay: Bactericidal activity against methicillin-resistant coagulase-negative Staphylococcus sciuri after 24 hrs by plate counting method; summary of the method: as §2
Prevotella intermedia [32] = assay: Bactericidal activity against Prevotella intermedia
[33] = tested on: Staphylococcus epidermidis; assay: Bactericidal activity against methicillin-susceptible coagulase-negative Staphylococcus epidermidis after 24 hrs by plate counting method; summary of the method: as §2
Staphylococcus hominis [34] = assay: Antimicrobial activity against methicillin-resistant coagulase-negative Staphylococcus hominis after 24 hrs by broth microdilution method; summary of the method: as §1
[35] = Staphylococcus epidermidis, 24 h
[36] = Staphylococcus haemolyticus, 24 h

With `COc1cc(O)c(C(=O)[C@@H]2[C@H](CC=C(C)C)C(C)=CC[C@H]2c2ccccc2)c(O)c1` [PANDURATIN A] the MIC50 [1] was 0.25 µg/mL (≈ 0.615 µM), the MIC90 [1] was 1 µg/mL (≈ 2.46 µM) and the MIC50 (Mammaliicoccus sciuri [2]) was 0.5 µg/mL (≈ 1.23 µM). The MIC90 (Mammaliicoccus sciuri [2]) was 1 µg/mL (≈ 2.46 µM), the MIC50 (Staphylococcus simulans [3]) was 0.5 µg/mL (≈ 1.23 µM) and the MIC90 (Staphylococcus simulans [3]) was 1 µg/mL (≈ 2.46 µM). It also gave an MBC (Streptococcus mutans [4]) of 8 µg/mL (≈ 19.7 µM), an MIC50 (Mammaliicoccus sciuri [5]) of 0.25 µg/mL (≈ 0.615 µM) and an MIC90 (Mammaliicoccus sciuri [5]) of 1 µg/mL (≈ 2.46 µM). For the same compound, the MIC50 [6] was 0.5 µg/mL (≈ 1.23 µM), the MIC90 [6] was 1 µg/mL (≈ 2.46 µM) and the MIC (Staphylococcus aureus [7]) was 0.5 µg/mL (≈ 1.23 µM). It also gave an MIC50 (Staphylococcus aureus [7]) of 0.5 µg/mL (≈ 1.23 µM), an MIC90 (Staphylococcus aureus [7]) of 1 µg/mL (≈ 2.46 µM) and an MIC (Streptococcus mutans [8]) of 4 µg/mL (≈ 9.84 µM). The MBC50 (Staphylococcus hominis [9]) was 1 µg/mL (≈ 2.46 µM), the MBC90 (Staphylococcus hominis [9]) was 4 µg/mL (≈ 9.84 µM) and the MBC (Staphylococcus hominis [9]; Staphylococcus hominis, 24 h) was 0.125 µg/mL (≈ 0.307 µM). The MBC50 [10] was 2 µg/mL (≈ 4.92 µM), the MBC [10, 35] was 1 µg/mL (≈ 2.46 µM) and the MBC50 (Staphylococcus hominis [11]) was 2 µg/mL (≈ 4.92 µM). It also gave an MBC (Staphylococcus hominis [11]; Staphylococcus hominis, 24 h) of 1 µg/mL (≈ 2.46 µM), an MBC50 (Mammaliicoccus sciuri [12]) of 1 µg/mL (≈ 2.46 µM) and an MBC90 (Mammaliicoccus sciuri [12]) of 4 µg/mL (≈ 9.84 µM). The MBC (Mammaliicoccus sciuri [12]; Mammaliicoccus sciuri, 24 h) was 0.125 µg/mL (≈ 0.307 µM), the MIC50 [13] was 0.5 µg/mL (≈ 1.23 µM) and the MIC90 [13] was 1 µg/mL (≈ 2.46 µM). It also gave an MIC50 [14] of 0.25 µg/mL (≈ 0.615 µM), an MIC90 [14] of 1 µg/mL (≈ 2.46 µM) and an MBC (Staphylococcus aureus [15]) of 2 µg/mL (≈ 4.92 µM). It also gave an MIC (Porphyromonas gingivalis [16]) of 4 µg/mL (≈ 9.84 µM), an MBC (Porphyromonas gingivalis [17]) of 8 µg/mL (≈ 19.7 µM) and an MIC (Hoylesella loescheii [18]) of 4 µg/mL (≈ 9.84 µM). It also gave an MBC (Hoylesella loescheii [19]) of 8 µg/mL (≈ 19.7 µM), an MIC (Staphylococcus aureus [20]) of 0.5 µg/mL (≈ 1.23 µM) and an MIC50 (Staphylococcus aureus [20]) of 0.5 µg/mL (≈ 1.23 µM). It also gave an MIC90 (Staphylococcus aureus [20]) of 1 µg/mL (≈ 2.46 µM), an MIC50 (Staphylococcus hominis [21]) of 0.5 µg/mL (≈ 1.23 µM) and an MIC90 (Staphylococcus hominis [21]) of 1 µg/mL (≈ 2.46 µM). The MBC50 (Staphylococcus aureus [22]) was 2 µg/mL (≈ 4.92 µM), the MBC90 (Staphylococcus aureus [22]) was 4 µg/mL (≈ 9.84 µM) and the MBC (Staphylococcus aureus [22]; Staphylococcus aureus, 24 h) was 1 µg/mL (≈ 2.46 µM). It also gave an MIC (Cutibacterium acnes [23]) of 2 µg/mL (≈ 4.92 µM), an MBC (Cutibacterium acnes [24]) of 4 µg/mL (≈ 9.84 µM) and an MBC50 [25] of 1 µg/mL (≈ 2.46 µM). It also gave an MBC90 [25] of 4 µg/mL (≈ 9.84 µM), an MBC [25, 36] of 0.125 µg/mL (≈ 0.307 µM) and an MBC50 (Staphylococcus simulans [26]) of 1 µg/mL (≈ 2.46 µM). It also gave an MBC90 (Staphylococcus simulans [26]) of 4 µg/mL (≈ 9.84 µM), an MBC (Staphylococcus simulans [26]; Staphylococcus simulans, 24 h) of 0.125 µg/mL (≈ 0.307 µM) and an MIC50 (Staphylococcus simulans [27]) of 0.25 µg/mL (≈ 0.615 µM). The MIC90 (Staphylococcus simulans [27]) was 1 µg/mL (≈ 2.46 µM), the MIC (Prevotella intermedia [28]) was 2 µg/mL (≈ 4.92 µM) and the MBC50 [29] was 2 µg/mL (≈ 4.92 µM). The MBC [29, 36] was 1 µg/mL (≈ 2.46 µM), the MBC50 (Staphylococcus simulans [30]) was 2 µg/mL (≈ 4.92 µM) and the MBC (Staphylococcus simulans [30]; Staphylococcus simulans, 24 h) was 1 µg/mL (≈ 2.46 µM). For the same compound, the MBC50 (Mammaliicoccus sciuri [31]) was 2 µg/mL (≈ 4.92 µM), the MBC (Mammaliicoccus sciuri [31]; Mammaliicoccus sciuri, 24 h) was 1 µg/mL (≈ 2.46 µM) and the MBC (Prevotella intermedia [32]) was 4 µg/mL (≈ 9.84 µM). The MBC50 [33] was 1 µg/mL (≈ 2.46 µM), the MBC90 [33] was 4 µg/mL (≈ 9.84 µM) and the MBC [33, 35] was 0.125 µg/mL (≈ 0.307 µM). It also gave an MIC50 (Staphylococcus hominis [34]) of 0.25 µg/mL (≈ 0.615 µM) and an MIC90 (Staphylococcus hominis [34]) of 1 µg/mL (≈ 2.46 µM).
